48 sequences from the EternaBench riboswitch data can be followed below.

The test system of this series is MS2 coat protein. The experiment in a line: apparent Kd, MS2 coat protein; higher = weaker binding; RNA-MaP array; FMN 200 µM where present. The gist of the method:
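Green signal was scaled to red-channel RNA signal and control-cluster median Fmax, and the apparent Kd was taken as the median of filtered per-cluster binding-curve fits. The binding series used SNAP-549-labelled MS2 coat protein from 0.7 or 1.5 nM, doubling to 3 µM, on designs transcribed by stalled E. coli RNA polymerase on Illumina sequencing-chip clusters. Each series ran without and then with constant ligand in 100 mM Tris-HCl pH 7.5, 80 mM KCl, 4 mM MgCl2, BSA, DTT, yeast tRNA and Tween-20.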

Setting [1] is: designed as: ON switch for flavin mononucleotide, no ligand.
Where [2] appears, read: ligand present: flavin mononucleotide, designed as: ON switch for flavin mononucleotide.
[3] abbreviates: designed as: OFF switch for flavin mononucleotide, no ligand.
Setting [4] is: ligand present: flavin mononucleotide, designed as: OFF switch for flavin mononucleotide.

What is called apparent Kd is the concentration giving half-maximal binding under the conditions of the assay.

“GUAUAUAUGAGGUAGGAUAUCCAAAAUAAAACAUGAGGAUCACCCAUGUAAAUAAAUAAUAAAUGGGAGAAGGACCACAUAUAUAC”: the “apparent Kd” value runs as follows: under setting [1], 30.8 nM; under setting [2], 13.8 nM.
In the case of “UUAUACAUGAGGAUCUCCCAUGACAUGAGGAUCACCCAUGUGCAGGAUAUACGUGUUAUAAUAUAGUAGAAGGGCAGUCUAUGU”, the “apparent Kd” value stood at 27.2 nM under setting [3] and 66.5 nM under setting [4].
Regarding “GCGUUCUUGUAGAAGGUACAUACAAUAUCUUAUAAACACAUGACACAUGAGGAUCACCCAUGUUGUAAGGAUAUACAUGAACGC”, the “apparent Kd” value is 6.29 nM under setting [1] and 7.73 nM under setting [2].
For “UCAGGCUUCGAGAAGGACAUGAGGAUCACCCAUGUUAGUUUGAAGCAGCCGUGAGGCUGCAUCAUGUAGGAUAUCGGAGUCUGC”, the “apparent Kd” value is 6.47 nM under setting [3] and 11.7 nM under setting [4].
Take “GCGUACAUCGGAGGAUAUCAUGUAAAUACAUGAGGAUCACCCAUGUCGAUGGAGACAUCGGAGAUUGAGAAGGCCGAUGUACCG”: the “apparent Kd” value is, setting by setting: under setting [1], 157 nM; under setting [2], 8.42 nM.
As for “AAGGUGAGAGGAUAUACAUGAGGAUCACCCAUGUGCCGGCCCUCCACAUAUGCCUUGUGUAGAAGGCUCCCGAA”, the “apparent Kd” value turned out to be 14.5 nM under setting [3] and 14.9 nM under setting [4].
For “UCGAGUCAUGAGAAGGGCUGAUGUUACAUGAGGAUCACCCAUGUCAUGGGCAGGAUAUCAUUGACACGGCUGUACCUUUCUUAC”, the “apparent Kd” value under setting [1] turned out to be 149 nM and the “apparent Kd” value under setting [2] stood at 29.4 nM.
On to “GUGUUUGAUGAGGAUAUCGCUGUGGGUACACAGCGAGAAGGCAUUACAUGAGGAUCACCCAUGUAGUGUGGGUU”, for which the “apparent Kd” value is, setting by setting: under setting [3], 24 nM; under setting [4], 105 nM.
On the same counts, the results for “CCUCGACAUGAGGAUCACCCAUGUCAGGAUAUUGUGUCUCGGGUUUUUUACCGUUAGGCAAGAAGGGAUGUGUG” are 22.1 nM and 23.2 nM.
For “UCUUAUCUAGGAUAUCCACCUCCUCACAUGAGGAUCACCCAUGUGCAGAACAACGGUCUCGGAGAAGGAGGUAUUG”, the “apparent Kd” value is, setting by setting: under setting [3], 25.9 nM; under setting [4], 25.3 nM.
On to “CGUUGUGAAGAGGAUAUCCAACAAAGUUGUCAAGGAGAAGGCUUCACAUGAGGAUCACCCAUGUUAUGCCUUAU”, for which the “apparent Kd” value under setting [3] is 18.2 nM and the “apparent Kd” value under setting [4] is 80.2 nM.
Consider “CUAGCUAUCGGAGGAUAUUCAUACCGGAAACGGACAUGAGGAUCACCCAUGUGCGGAAACGCUUGGGAGAAGGCCGAUAGCUAG”, for which the “apparent Kd” value under setting [1] was found to be 210 nM and the “apparent Kd” value under setting [2] is 18.9 nM.
With “GGUACUCAAAGAGUACCAAGACGAACAUGAGGAUCACCCAUGUAGGAUAUGCUACUCAAAGAGUAGCAGAAGGACAUGUGCCUA”, the “apparent Kd” value under setting [3] was determined as 17.1 nM and the “apparent Kd” value under setting [4] was 107 nM.
Turning to “GGAUGACAAAGUCAUCCAAUACGAACAUGAGGAUCACCCAUGUAGGAUAUGCUUCUCAAAGAGAAGCAGAAGGACAUGUGUCUU”, the “apparent Kd” value under setting [3] worked out at 28.7 nM and the “apparent Kd” value under setting [4] stood at 158 nM.
In the case of “CCCAAACUUGGGCUUGGCGGUGCAUAGGAUAUCCUUGGACAUGAGGAUCACCCAUGUACAACUGUGGAGAAGGGUGCAGGGCCU”, the “apparent Kd” value runs as follows: under setting [1], 31.2 nM; under setting [2], 8.61 nM.
For the sequence “AAAUUGCUAGAGGAUAUCGGAUAGGAUCUAUUACGAGAAGGUUGGACAUGAGGAUCACCCAUGUUCUGUUGGGA”, the “apparent Kd” value runs as follows: under setting [3], 23.8 nM; under setting [4], 23.5 nM.
As for “CCUUCGUGAGGAUAUCAUAGACAGCUCUCAGAAAUGGUCAAUGAGAAGGCACAUGAGGAUCACCCAUGUGGGUC”, the “apparent Kd” value under setting [3] amounted to 56.3 nM and the “apparent Kd” value under setting [4] was determined as 198 nM.
Consider “AUGGAUAUCACAGGAUAUGCUAAGGAUACCUUAGCAGAAGGGUGAUCCAUCCUAUGGCUGCACAUGAGGAUCACCCAUGUGUCC”, for which the “apparent Kd” value reads like this: under setting [1], 124 nM; under setting [2], 11.8 nM.
Regarding “GCGAAUAAGUGAGGAUAUACAUAAUUUAUAACUGUAGAAGGCACAAACCUCAAGACAUGAGGAUCACCCAUGUGAAAUAUCGCU”, the “apparent Kd” value under setting [3] was 31 nM and the “apparent Kd” value under setting [4] worked out at 81.8 nM.
“CCUGAGUCAGGAUAUUGUACCAGUCUAAAACCAGACUGACCCAAGAAGGGACAUGAGGAUCACCCAUGUGAAAA”: the “apparent Kd” value worked out at 30.2 nM under setting [3] and 25.5 nM under setting [4].
“AAAAAACAUGAGGAUCACCCAUGUGAGGAUAUGCAAAAAAAAAAAAAAAAAUAAAAAAGCAGAAGGCACAAAAA”: the “apparent Kd” value by setting is: under setting [3], 63.4 nM; under setting [4], 86.2 nM.
As to “UACAUGAGGAUCACCCAUGUUUUGUCGUGUAUGGUAUUUAUCUAGGAUAUCAAUGUAUUUAUGUAUGAGAAGGAGAAUAUUAAU”, the “apparent Kd” value came to 45.7 nM under setting [3] and 37.3 nM under setting [4].
In the case of “GUAGAGUAGUGAGGAUAUACGAGAUCGAUAGAUCGGCGAUCCAAUAAUACAUGAGGAUCACCCAUGUAGAAGGCACUUCUCUAC”, the “apparent Kd” value is 7.79 nM under setting [3] and 116 nM under setting [4].
“CUGUUAUAGGUCCAGAAUUACAACAUGAGGAUCACCCAUGUGCAGGAUAUCGGGAUAAUAAACGACGAGAAGGGCAUAGUCACG”: the “apparent Kd” value reads like this: under setting [3], 16.9 nM; under setting [4], 24.5 nM.
With “UUGAGGAAUUAAGGAUAUUGAGUACAUAUGUUUAACAUGAGGAUCACCCAUGUGGGUUGCGGUAUCGAGAAGGUAAAUUACAAG”, the “apparent Kd” value is, setting by setting: under setting [1], 129 nM; under setting [2], 133 nM.
On to “AAACUGCCACAUGAGGAUCACCCAUGUAAAUAAAGUAUUUGGAGAAGGGCGAUAGCAAAGCUAUCGCAGGAUAUUCUCAGGCAG”, for which the “apparent Kd” value is, setting by setting: under setting [1], 20.3 nM; under setting [2], 15.3 nM.
As to “GGGCCACAUGAGGAUCACCCAUGUAAGGAUAUGCUAGGGAUGGAAAAAAUUUCGCUAGGCAGAAGGUACUAAAG”, the “apparent Kd” value is, setting by setting: under setting [3], 32 nM; under setting [4], 55.6 nM.
Turning to “AGCUAGUCAGGAUAUGCAUACAUGUCAAAAGACGUGAAGGGACAUGAGGAUCACCCAUGUAGAAGGGACUAGCA”, the “apparent Kd” value came out at 40.4 nM under setting [3] and 67.9 nM under setting [4].
Consider “CCACGUCACAUUAACAUGAGGAUCACCCAUGUCAAAAGACAUGAGGAUAUGCAUCCUAAUUGGAUGCAGAAGGCAUGGACGUGG”, for which the “apparent Kd” value came to 475 nM under setting [1] and 36.1 nM under setting [2].
As for “UUCUAGCUCACAGGAUAUGGGUAUCGACGAUGCCCAGAAGGGUGAUUUGGCACAUGAGGAUCACCCAUGUGGGCGCUUGAAUAU”, the “apparent Kd” value is 45 nM under setting [1] and 98 nM under setting [2].
Turning to “GGACACCGAUCAGGAUAUACACGGCAUUCCAGAAACAUGAGGAUCACCCAUGUAGAAGGGAUCUGCGUCCUAAACAUAUCCAUU”, the “apparent Kd” value reads like this: under setting [3], 5.12 nM; under setting [4], 9.28 nM.
Taken in the same sequence, the figures for “AUCAUGUAAGGAUAUCUUAUAUGGAUCUUCGGAUCAAGUUAAGAGAAGGUACAUGAGGAUCACCCAUGUAUAAC” were 23.2 nM and 35.8 nM.
For the sequence “GUAUCGUAUGUGAGGAUAUAUUUGUCCUUGGAUCUGUAGAAGGCACAUGAGGAUCACCCAUGUCCAAGUGGUCC”, the “apparent Kd” value turned out to be 27.6 nM under setting [3] and 27.7 nM under setting [4].
As to “AAACAAAGGUGGAAACGGGAACCACAUGAGGAUCACCCAUGUAAGGAUAUCGACCAGCGGUGCGGCGAGAAGGUACAUAGGAAC”, the “apparent Kd” value is, setting by setting: under setting [3], 20.3 nM; under setting [4], 29.7 nM.
Turning to “ACGGCAAUCGAAGGAUAUGGUUACAUGAGGAUCACCCAUGUCUAGGGUCUAAUUAGGUAUAACUACCAGAAGGUCGAAGGCCUA”, the “apparent Kd” value runs as follows: under setting [3], 67.6 nM; under setting [4], 72.5 nM.
Turning to “CAUUAAUUCAUUAUAGUAAUUUUACAGGAUAUGUAACAUGAGGAUCACCCAUGUAUUCUAGGUUAACAGAAGGGUAUUACUUGU”, the “apparent Kd” value worked out at 28.9 nM under setting [3] and 20.7 nM under setting [4].
With “GCUCGAUGUGCUGAAAACAUGAGGAUCACCCAUGUAAAUGGUCAGGAUAUUUACGUGCUUUAUGUAGAGAAGGGACCAUCGAGC”, the “apparent Kd” value under setting [1] worked out at 200 nM and the “apparent Kd” value under setting [2] is 30.9 nM.
As to “UGUUGUAGUACAGGAUAUGCGGUGGAUUCGGACAUGAGGAUCACCCAUGUGCCUUUAUAACGUCUGCAGAAGGGUGAAAGAACG”, the “apparent Kd” value was determined as 500 nM under setting [1] and 130 nM under setting [2].
Consider “AGGAAGUUAGGAUAUGCUGCUCGUCACUUGCGUGAUGAGUAGCAGAAGGGACAUGAGGAUCACCCAUGUAAAGA”, for which the “apparent Kd” value by setting is: under setting [3], 36.8 nM; under setting [4], 21.9 nM.
Regarding “GAGUGCUGAGGAUAUACAUGAGGAUCACCCAUGUGCUUCAGCUAGGAGACUAGCAUUGGUAGAAGGCAGUACUC”, the “apparent Kd” value under setting [3] was 11.2 nM and the “apparent Kd” value under setting [4] was determined as 46 nM.
In the case of “CCUCGGUAGACAGGAUAUCCUUACAUGAGGAUCACCCAUGUAGCAAGACAUGGAGAAGGGUCACUGUGGGUAAAAGCGCAUAUC”, the “apparent Kd” value amounted to 225 nM under setting [1] and 14 nM under setting [2].
Regarding “UUAUGGAGGUAGGAUAUCAUGACGUCUUAGUUGUGAGAAGGGCUUACAUGAGGAUCACCCAUGUGGUGUUUUUG”, the “apparent Kd” value by setting is: under setting [3], 584 nM; under setting [4], 192 nM.
On to “GGUACCAUCACAGGAUAUGCUAUCCUUUGGGUAGCAGAAGGGUGUAACAUGAGGAUCACCCAUGUGGUGCCAGGGCGUGAGCCC”, for which the “apparent Kd” value under setting [1] amounted to 496 nM and the “apparent Kd” value under setting [2] was found to be 49.9 nM.
On to “GGUGGACAUGAGGAUCACCCAUGUGAGGAUAUCGGCUAUCUACUCGCUGACGGCUGCUCGAGAAGGCACAUUGU”, for which the “apparent Kd” value reads like this: under setting [3], 70.7 nM; under setting [4], 107 nM.
As for “GUUACACAUGAGGAUCACCCAUGUAAGGAUAUGCUGCGGUCGCGCUGACGUGACUGCAGCAGAAGGUACAAAUG”, the “apparent Kd” value is 77.4 nM under setting [3] and 92.1 nM under setting [4].
As to “AGAAAACAUGAGGAUCACCCAUGUCAAGCUAAUCAAGGAUAUGGGUCGGGAAAUCCCGCACCAGAAGGUGAAAUGC”, the “apparent Kd” value was 123 nM under setting [1] and 24.5 nM under setting [2].
For “UAGUGGCAAGGAUAUACAGUGGAGAGGAUUGCAAGAGGUGGACAUGAGGAUCACCCAUGUAGAAGGUGCAGAGA”, the “apparent Kd” value came out at 298 nM under setting [3] and 182 nM under setting [4].
For “AAAAUGUAAGGAUAUGGCCGGGACCCAGGGUUUGGACCCGGCUAGAAGGUACAUGAGGAUCACCCAUGUAAGAA”, the “apparent Kd” value under setting [3] was found to be 16.4 nM and the “apparent Kd” value under setting [4] was determined as 23 nM.
